Source: ChEMBL document CHEMBL1221221, “Discovering chemical modifiers of oncogene-regulated hematopoietic differentiation” (Nat Chem Biol, 2009)
Calls of active or inactive are those of the source. The rule behind the calls is not given here.

Columns and labels:
Danio rerio [1] = organism: Danio rerio; assay: Effect on gata1 gene expression in wild type zebrafish embryo at 20 uM treated 14 hrs post fertilization by in-situ hybridization analysis; type: functional, organism-based
Danio rerio [2] = organism: Danio rerio; assay: Effect on scl gene expression in wild type zebrafish embryo at 20 uM treated 14 hrs post fertilization by in-situ hybridization analysis; type: functional, organism-based
Danio rerio [3] = organism: Danio rerio; assay: Effect on MPO gene expression in wild type zebrafish embryo at 20 uM treated 14 hrs post fertilization by in-situ hybridization analysis; type: functional, organism-based
Danio rerio [4] = organism: Danio rerio; assay: Effect on l-plastin gene expression in wild type zebrafish embryo at 20 uM treated 14 hrs post fertilization by in-situ hybridization analysis; type: functional, organism-based
Danio rerio [5] = organism: Danio rerio; assay: Induction of MPO-positive granulocytic cell accumulation in heat-stimulated heterozygous transgenic zebrafish embryo; type: functional, organism-based
Danio rerio [6] = organism: Danio rerio; assay: Induction of AML1-ETO protein translation in 37 degC heat-stimulated heterozygous transgenic zebrafish assessed as phenotype appearance after 1 hr by in-situ hybridization analysis; type: functional, organism-based
Danio rerio [7] = organism: Danio rerio; assay: Downregulation of gata1 gene expression in 39 to 40 degC heat-stimulated heterozygous transgenic zebrafish embryo after 1 hr by in-situ hybridization analysis; type: functional, organism-based
Danio rerio [8] = organism: Danio rerio; assay: Upregulation of MPO gene expression in 39 to 40 degC heat-stimulated heterozygous transgenic zebrafish embryo after 1 hr by in-situ hybridization analysis; type: functional, organism-based
Danio rerio [9] = organism: Danio rerio; assay: Induction of AML1-ETO protein translation in 39 to 40 degC heat-stimulated heterozygous transgenic zebrafish assessed as phenotype appearance after 1 hr by in-situ hybridization analysis; type: functional, organism-based
Danio rerio [10] = organism: Danio rerio; assay: Inhibition of COX2-mediated decrease in gata1 expression in heat-stimulated heterozygous transgenic zebrafish embryo assessed as restoration of gata1 level at 25 uM by in-situ hybridization analysis
In short: (§1)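 Heterozygous Tg(hsp:AML1-ETO) embryos from homozygous × wild-type crosses. Compound added in DMSO 1 h before heat treatment at 39−40 °C for 1 h at 16−18 hpf. Embryos fixed 90 min after heat treatment, then whole-mount in situ hybridization for gata1 in posterior blood islands. Scored as counts of embryos showing the phenotype. DMSO vehicle control; unheated transgenic embryos for comparison.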

Danio rerio [11] = organism: Danio rerio; assay: Inhibition of COX2-mediated decrease in gata1 expression in heterozygous transgenic zebrafish embryo assessed as restoration of gata1 level at 25 uM by in-situ hybridization analysis; in short: as §1
Danio rerio [12] = organism: Danio rerio; assay: Inhibition of COX2 in heat-stimulated heterozygous transgenic zebrafish embryo assessed as MPO-positive granulocytic cell accumulation at 25 uM by in situ hybridization analysis
In short: (§2)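 Heterozygous Tg(hsp:AML1-ETO) embryos given heat treatment at 39−40 °C for 1 h at 16−18 hpf. Compound added in DMSO right at the end of heat treatment, with or without PGE2 (20 μM). Embryos fixed at 36−40 hpf for mpo in situ hybridization of granulocytic cells. Scored as counts of embryos showing the phenotype; unheated transgenic embryos also tested.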

Danio rerio [13] = organism: Danio rerio; assay: Inhibition of COX2 in heterozygous transgenic zebrafish embryo assessed as MPO-positive granulocytic cell accumulation at 25 uM by in situ hybridization analysis; in short: as §2
Danio rerio [14] = organism: Danio rerio; assay: Inhibition of COX2 in heat-stimulated heterozygous transgenic zebrafish embryo assessed as MPO-positive granulocytic cell accumulation at 25 uM by in situ hybridization analysis in presence of PGE2; in short: as §2
Danio rerio [15] = organism: Danio rerio; assay: Inhibition of heat-induced AML1-ETO protein expression in heterozygous transgenic zebrafish embryo by Western blot analysis; type: functional, organism-based
In short: (§3)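 Heterozygous Tg(hsp:AML1-ETO) embryos, bred from homozygous transgenic × wild-type crosses, were heat-treated at 39−40 °C for 1 h to induce AE. Lysates were Western blotted with anti-AML1 antibody for AE and also probed for Hsp70, with Akt as the loading reference. Controls were DMSO vehicle, heat-treated wild-type embryos, and unheated transgenic embryos.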

Danio rerio [16] = organism: Danio rerio; assay: Inhibition of Hsp70 expression in heterozygous transgenic zebrafish embryo at 0.5 uM by Western blot analysis; type: functional, organism-based
In short: (§4)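 Heterozygous Tg(hsp:AML1-ETO) embryos treated with compound or DMSO and heat-treated to induce transgene expression. Lysates examined by Western blot with anti-AML1 antibody for AML1-ETO, and also probed for Hsp70. Akt used as loading reference. Controls were heat-treated wild-type embryos and unheated transgenic embryos.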

Danio rerio [17] = organism: Danio rerio; assay: Inhibition of heat-induced AML1-ETO protein expression in heterozygous transgenic zebrafish embryo at 0.5 uM by Western blot analysis; type: functional, organism-based; in short: as §4
[18] = biological target: Glycogen synthase kinase 3 beta (Danio rerio) (UniProt Q9YH60); assay: Inhibition of GSK-3-beta-mediated activation of […] signaling in heat-stimulated heterozygous transgenic zebrafish embryo assessed as down-regulation of gata1 gene expression at 0.5 uM by in-situ hybridization analysis
Sequence of Glycogen synthase kinase 3 beta (Danio rerio) (Q9YH60 as listed by the source): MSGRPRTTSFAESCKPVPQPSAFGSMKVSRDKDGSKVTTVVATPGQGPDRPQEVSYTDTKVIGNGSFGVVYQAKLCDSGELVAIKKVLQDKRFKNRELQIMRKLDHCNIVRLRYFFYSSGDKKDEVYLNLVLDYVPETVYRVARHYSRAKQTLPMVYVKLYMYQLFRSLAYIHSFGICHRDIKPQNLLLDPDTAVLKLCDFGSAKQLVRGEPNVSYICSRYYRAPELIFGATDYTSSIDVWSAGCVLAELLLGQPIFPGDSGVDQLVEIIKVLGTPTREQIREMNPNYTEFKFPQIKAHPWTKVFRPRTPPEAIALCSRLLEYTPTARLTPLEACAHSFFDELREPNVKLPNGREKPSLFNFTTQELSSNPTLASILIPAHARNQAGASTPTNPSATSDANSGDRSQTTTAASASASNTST
In short: (§5)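 Heterozygous Tg(hsp:AML1-ETO) embryos exposed to the GSK-3β inhibitor from 14 hpf, after gastrulation, then given a mild heat treatment (37 °C, 1 h) or none. DMSO vehicle control. In situ hybridization for gata1 or mpo. Scored as numbers of embryos showing gata1 downregulation or mpo upregulation.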

[19] = biological target: Glycogen synthase kinase 3 beta (Danio rerio) (UniProt Q9YH60); assay: Inhibition of GSK-3-beta-mediated activation of […] signaling in heat-stimulated heterozygous transgenic zebrafish embryo assessed as upregulation of MPO gene expression at 0.5 uM by in-situ hybridization analysis; in short: as §5
[20] = biological target: Glycogen synthase kinase 3 beta (Danio rerio) (UniProt Q9YH60); assay: Inhibition of GSK-3-beta-mediated activation of […] signaling in heterozygous transgenic zebrafish embryo assessed as effect on gata1 gene expression at 0.5 uM by in-situ hybridization analysis; in short: as §5
[21] = biological target: Glycogen synthase kinase 3 beta (Danio rerio) (UniProt Q9YH60); assay: Inhibition of GSK-3-beta-mediated activation of […] signaling in heterozygous transgenic zebrafish embryo assessed as effect on MPO gene expression at 0.5 uM by in-situ hybridization analysis; in short: as §5
Danio rerio [22] = organism: Danio rerio; assay: Effect on gross morphology of heterozygous transgenic zebrafish embryo at 0.5 uM; type: ADME, organism-based; conditions: in vivo
Danio rerio [23] = organism: Danio rerio; assay: Inhibition of heat-induced AML1-ETO protein expression in heterozygous transgenic zebrafish embryo at 0.15 uM by Western blot analysis; type: functional, organism-based; in short: as §3
Danio rerio [24] = organism: Danio rerio; assay: Inhibition of Hsp70 expression in heterozygous transgenic zebrafish embryo at 0.15 uM by Western blot analysis; type: functional, organism-based; in short: as §3
Danio rerio [25] = organism: Danio rerio; conditions: 40 uM
Danio rerio [26] = organism: Danio rerio; conditions: 40 uM; remark: listed apart in the source
Danio rerio [27] = organism: Danio rerio; conditions: 40 uM; remark: listed apart in the source
Danio rerio [28] = organism: Danio rerio; conditions: 40 uM; remark: listed apart in the source
Danio rerio [29] = organism: Danio rerio; assay: Inhibition of COX2-mediated decrease in gata1 expression in heat-stimulated heterozygous transgenic zebrafish embryo assessed as restoration of gata1 level at 20 uM by in-situ hybridization analysis; in short: as §1
Danio rerio [30] = organism: Danio rerio; assay: Inhibition of COX2-mediated decrease in gata1 expression in heterozygous transgenic zebrafish embryo assessed as restoration of gata1 level at 20 uM by in-situ hybridization analysis; in short: as §1
Danio rerio [31] = organism: Danio rerio; assay: Inhibition of COX2 in heat-stimulated heterozygous transgenic zebrafish embryo assessed as MPO-positive granulocytic cell accumulation at 20 uM by in situ hybridization analysis; in short: as §2
Danio rerio [32] = organism: Danio rerio; assay: Inhibition of COX2 in heterozygous transgenic zebrafish embryo assessed as MPO-positive granulocytic cell accumulation at 20 uM by in situ hybridization analysis; in short: as §2
Danio rerio [33] = organism: Danio rerio; assay: Inhibition of COX2 in heat-stimulated heterozygous transgenic zebrafish embryo assessed as MPO-positive granulocytic cell accumulation at 20 uM by in situ hybridization analysis in presence of PGE2; in short: as §2
Danio rerio [34] = organism: Danio rerio; assay: Inhibition of AML1-ETO protein translation in heterozygous transgenic zebrafish assessed as suppression of phenotype appearance; type: functional, organism-based
In short: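 Heterozygous Tg(hsp:AML1-ETO) embryos were dechorionated with pronase at 12−16 hpf and kept in E3 buffer, five per well. Compound was added at 20 μM final. One hour later, AE expression was induced by heat shock at 40 °C for 1 h, followed by 90 min at 28.5 °C. Embryos were then fixed and gata1 in situ hybridization was scored in the posterior blood islands.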

CCCCC[C@H](O)/C=C/[C@H]1[C@H](O)CC(=O)[C@@H]1C/C=C\CCCC(=O)O
Activity (Danio rerio [1]): inactive
Activity (Danio rerio [2]): inactive
Activity (Danio rerio [3]): inactive
Activity (Danio rerio [4]): inactive
Activity (Danio rerio [5]): Active
inhibition (Danio rerio [6]): Active
inhibition (Danio rerio [7]): inactive
inhibition (Danio rerio [8]): inactive
Activity (Danio rerio [9]): Active

CS(=O)(=O)Nc1ccc([N+](=O)[O-])cc1OC1CCCCC1
inhibition (Danio rerio [10]): Active
inhibition (Danio rerio [11]): inactive
inhibition (Danio rerio [12]): Active
inhibition (Danio rerio [13]): inactive
inhibition (Danio rerio [14]): inactive

Oc1c(Cl)cc(Cl)cc1Sc1cc(Cl)cc(Cl)c1O
inhibition of AML1-ETO protein expression (active/not active) (Danio rerio [15]): Active

CC(/C=C/C(=O)NO)=C\[C@@H](C)C(=O)c1ccc(N(C)C)cc1
inhibition (Danio rerio [16]): inactive
inhibition (Danio rerio [17]): inactive

O=C1Nc2cc(Br)ccc2/C1=C1/Nc2ccccc2/C1=N\O [6BIO]
inhibition [18]: Active
inhibition [19]: Active
inhibition [20]: Active
inhibition [21]: Active
Activity (Danio rerio [22]): Toxic

C=C(C)[C@H]1Cc2c(ccc3c2O[C@@H]2COc4cc(OC)c(OC)cc4[C@@H]2C3=O)O1
inhibition (Danio rerio [23]): Active
inhibition (Danio rerio [24]): Active

CS(=O)(=O)Nc1ccc([N+](=O)[O-])cc1Oc1ccccc1
inhibition (Danio rerio [16]): inactive
inhibition (Danio rerio [17]): inactive
inhibition (Danio rerio [25]): inactive
inhibition (Danio rerio [26]): Active
inhibition (Danio rerio [27]): inactive
inhibition (Danio rerio [28]): inactive

Oc1ccc(Cl)cc1Cc1cc(Cl)ccc1O
inhibition of AML1-ETO protein expression (active/not active) (Danio rerio [15]): Active

COc1ccc2c(c1)c(CC(=O)O)c(C)n2C(=O)c1ccc(Cl)cc1
inhibition (Danio rerio [29]): Active
inhibition (Danio rerio [30]): inactive
inhibition (Danio rerio [31]): Active
inhibition (Danio rerio [32]): inactive
inhibition (Danio rerio [33]): inactive

O=c1oc2ccccc2c(O)c1Cc1c(O)c2ccccc2oc1=O
inhibition of AML1-ETO protein expression (active/not active) (Danio rerio [15]): inactive

COc1ccc2c(c1)O[C@@H]1COc3cc(OC)c(OC)cc3[C@@H]1C2=O
inhibition of AML1-ETO protein expression (active/not active) (Danio rerio [15]): Active

C[C@@H]1C[C@@H]([C@H](O)CC2CC(=O)NC(=O)C2)C(=O)[C@@H](C)C1
Imax (Danio rerio [34]): Active
inhibition (Danio rerio [24]): Active
